Source: PubChem
Compounds with a hit are over-represented: about 2.4% of the library has one in this group of screens.
SIAE inh – human SIAE inhibitors, primary screen, biochemical, fluorescence polarization, FP-Rh probe, 1536-well HTS. SIAE FP-Rh probe binding. Sialate O-acetylesterase (Homo sapiens), Q9HAT2. inhibition, % at 9.66 µM. 0.69% of 370,000 active;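 active = inhibition above a cutoff: mean of compounds within the control limits plus 3 SD of those, cut at about 17% in these data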;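 also: 0% = plate median of compound wells and 100% = probe without SIAE protein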
TDP2 inh – human TDP2 enzyme inhibitors, primary screen, biochemical, epi absorbance, recombinant enzyme; Tyrosyl-DNA phosphodiesterase 2 (Homo sapiens), O95551; inhibition, % at 12.8 µM; AID 720702, 2013; 0.34% of 370,000 active; T5PNP hydrolysis, p-nitrophenol absorbance 415 nm;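 active = inhibition above the mean of all tested compounds plus 3 SD, set per campaign, cut at about 25% in these data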;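 also: 0% = DMSO with enzyme and 100% = buffer with substrate but no TDP2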
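Material: recombinant human TDP2; quantity: TDP2 enzyme at 120 nM final; medium: Tris-HCl pH 7.5 with MgCl2; compound: single concentration, 12.8 µM nominal, with 1% DMSO; incubation: 2 h enzyme incubation at 37 °C; signal: epi absorbance; measure: percent inhibition; benchmarks: high control without enzyme, low control DMSO plus TDP2; repeats: singlicate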
TCR-CD3 inh – inhibitors of human TCR-CD3 interaction, primary screen, biochemical, fluorescence, TAMRA-labeled TCR probe | 0.37% of 360,000 active | inhibition, % at 9.4 µM;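 also: recombinant mutant TCR 2C K166C tagged with TAMRA read by polarization; 0% = receptor in buffer alone and 100% = receptor with positive control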
PAD4 inh – human PAD4 inhibitors, primary screen, biochemical, fluorescence polarization, 1536-well format | Protein-arginine deiminase type-4 (Homo sapiens), Q9UM07 | recombinant PAD4, RCA probe fluorescence polarization | inhibition, % at 6.36 µM | 0.41% of 330,000 active | AID 485272, 2010;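 active = percent inhibition above a cutoff equal to the mean of all tested compounds plus 3 SD, cut at about 15% in these data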;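 also: 0% = PAD4 with RCA probe and DMSO and 100% = probe without PAD4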
Target sequence (Q9UM07 whole entry, looked up): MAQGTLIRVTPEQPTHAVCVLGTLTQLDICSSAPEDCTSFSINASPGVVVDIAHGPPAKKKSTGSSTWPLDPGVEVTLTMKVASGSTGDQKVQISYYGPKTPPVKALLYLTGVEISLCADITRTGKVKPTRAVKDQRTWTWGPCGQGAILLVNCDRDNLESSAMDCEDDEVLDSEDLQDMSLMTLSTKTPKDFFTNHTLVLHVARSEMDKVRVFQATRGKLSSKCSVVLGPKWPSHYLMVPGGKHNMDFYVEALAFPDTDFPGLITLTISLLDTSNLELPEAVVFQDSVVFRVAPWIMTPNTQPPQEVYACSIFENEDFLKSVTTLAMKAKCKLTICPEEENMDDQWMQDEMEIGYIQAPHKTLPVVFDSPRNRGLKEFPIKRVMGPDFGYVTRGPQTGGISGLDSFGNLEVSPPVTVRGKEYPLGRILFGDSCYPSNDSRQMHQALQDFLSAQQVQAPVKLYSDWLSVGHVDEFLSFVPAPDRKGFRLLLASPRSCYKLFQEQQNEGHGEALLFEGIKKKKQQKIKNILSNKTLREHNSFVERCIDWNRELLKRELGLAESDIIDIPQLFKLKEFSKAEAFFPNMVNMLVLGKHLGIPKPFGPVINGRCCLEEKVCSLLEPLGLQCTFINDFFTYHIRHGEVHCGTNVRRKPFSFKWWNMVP
GSTO1 inh – inhibitors of recombinant GSTO1, primary screen, counter-screen for RBBP9 inhibitor project, biochemical, fluorescence polarization. Glutathione S-transferase omega-1 (Homo sapiens), P78417. activity-based probe fluorescence polarization. inhibition, % at 5.96 µM. 1.1% of 300,000 active. AID 1974, 2009;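 active = inhibition above the campaign mean inhibition plus 3 SD, cut at about 35% in these data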;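 also: 0% = GSTO1-1 with DMSO and 100% = wells lacking GSTO1-1 enzyme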
Apaf1 inhib – inhibitors of human Apaf-1 apoptosome, primary screen, biochemical, DEVD-Rh110 fluorescence, uHTS; reconstituted apoptosome caspase-3 activity; inhibition, % at 20 µM; 0.71% of 330,000 active; Apoptotic protease-activating factor 1 (Homo sapiens), O14727; AID 489030, 2010; active = inhibition of at least 40% at 20 µM;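 also: plate controls were DMSO wells for no effect and DEVD-CHO caspase inhibitor wells for full effect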
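Medium: Hepes buffer, pH 7.5 / System: biochemical Apaf-1 apoptosome reconstitution / Measured by: Rh110 fluorescence, excitation 480 nm, emission 540 nm / Times: compound with Apaf-1, dATP, procaspase-3 30 min, then 50 min reaction, room temperature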
BSA TAMRA ctr – compounds interfering with TAMRA-BSA probe, counter-screen for TCR-CD3 interaction inhibitor project, biochemical, fluorescence, TAMRA-labeled BSA; shares compounds with TCR-CD3 inh; TAMRA-labeled BSA probe fluorescence counterscreen; inhibition, % at 9.4 µM; 10% of 1,200 active; AID 652035, 2013; in the data active = inhibition above about 23%;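 also: 0% = buffer low control and 100% = reference high control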
TCR-CD3 inh conf – TCR-CD3 interaction inhibitors, retest, confirmation, biochemical, fluorescence, TAMRA-labeled TCR probe. shares compounds with TCR-CD3 inh. TAMRA-labeled TCR probe fluorescence binding assay. inhibition, % at 9.4 µM. 48% of 1,200 active
TDP2 confirm – human TDP2 enzyme inhibitors, retest, confirmation, biochemical, epi absorbance, recombinant enzyme; AID 743263, 2014; inhibition, % at 12.8 µM; shares compounds with TDP2 inh; 22% of 1,100 active; absorbance read-out; in the data active = inhibition above about 25%;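 also: 0% = vehicle with enzyme and 100% = no enzyme buffer only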
* = called active by the depositor; nt = not tested or not shown. Rule as the data show it, unless noted: active = inhibition above about 19%; inactive = the rest.

SMILES	SIAE inh	TDP2 inh	TCR-CD3 inh	PAD4 inh	GSTO1 inh	Apaf1 inhib	BSA TAMRA ctr	TCR-CD3 inh conf	others
Nc1c(Cl)ncnc1NCc1ccccc1	-2	-8	-2	-4	8	-4	nt	nt
O=C(NC1CCCC1)C(c1ccc(F)cc1)N(C(=O)c1csnn1)c1ccccc1 (stereo not given)	0	14	0	0	5	3	nt	nt
COc1ccc(/C=N/NC(=O)c2ccncc2)cc1[N+](=O)[O-]	-6	9	-2	-6	2	-9	nt	nt
CC(=O)c1c(C)oc2c1cc(NS(=O)(=O)c1ccc(C(=O)O)cc1)c1ccccc12	-8	29*	-5	-9	-3	10	nt	nt	TDP2 confirm=3
O=C(N/N=C/c1c(O)n(-c2ccc(Cl)cn2)c(=O)c2ccccc12)C1CC1	12	-1	23*	-8	6	-5	-11	26*
Cc1oc(-c2ccccc2F)nc1CS(=O)(=O)CC(=O)NC(C)CCc1ccccc1 (stereo not given)	2	27*	3	-7	-4	25	nt	nt	TDP2 confirm=-1
NNc1ccc([N+](=O)[O-])c2[nH][nH]c(=O)c12	5	5	50*	nt	nt	nt	-18	106*
COc1ccc(S(=O)(=O)Nc2ccc(O)c(Sc3ncn[nH]3)c2)cc1	2	4	-6	2	1	-30	nt	nt
COc1ccc(N2C(=O)C3CCCN3C2=S)cc1 (stereo not given)	-3	15	20*	1	0	3	5	13
COC1=C(Nc2ccc(O)cc2)C(=O)c2ccccc2C1=O	9	48*	6	-11	34	11	nt	nt	TDP2 confirm=6
CCN(CC)S(=O)(=O)c1cccc(C(=O)N2CCCCC2)c1	5	5	3	0	4	-1	nt	nt
Cn1c(=O)c(C(=O)NNC(=O)c2cccc(Cl)c2)c(O)c2ccccc21	2	-14	22*	0	2	-5	-4	15
COCCn1c(=NC(=O)c2cc(-c3cccs3)nc3ccccc23)sc2cc(S(N)(=O)=O)ccc21	-118	11	29*	-6	-32	0	2	21*
O=C(NCc1ccc(F)cc1)Nc1nnc([C@H]2C[C@H](O)[C@@H](CO)O2)s1	2	-6	0	nt	nt	nt	nt	nt
C[C@H](CO)N1C[C@H](C)[C@@H](CN(C)S(=O)(=O)c2ccccc2)Oc2ccc(NC(=O)Cc3ccccc3)cc2C1=O	-5	-7	3	0	nt	10	nt	nt
COc1cccc(N=Cc2ccc(O)cc2O)c1	9	2	-1	6	2	-13	nt	nt
O=S(=O)(c1ccc2nc(-c3ccccc3)[nH]c2c1)N1CCN(c2ccc(Cl)cc2)CC1	-40	10	38*	-2	-42	-7	-5	10
Brc1cc2c(cc1CN1CCc3ccccc3C1)OCO2	6	26*	5	-1	5	8	nt	nt	TDP2 confirm=4
O=C(NNC(=O)c1ccccc1O)c1ccc(S(=O)(=O)Nc2ccccc2)cc1	12	-3	29*	0	17	-3	-19	9
Nc1ccc2nc3c(=O)n(C4CCCCC4)c(=O)[nH]c3nc2c1	10	-19	24*	11	2	-19	28*	27*
Oc1ccc(/C=N/NC(=S)Nc2cccnc2)c(O)c1O	53*	35*	83*	nt	nt	nt	-12	56*	TDP2 confirm=5
CCCCCc1c(O)nc(SCCN(CC)CC)[nH]c1=O	0	-6	3	5	13	-5	nt	nt
CCCCCOc1ccc(CSCCNC(=S)Nc2ccccc2)cc1	-3	37*	-2	-4	-4	14	nt	nt	TDP2 confirm=-2
COc1ccc(CC(=O)Nc2cccc(Cl)c2C)cc1S(=O)(=O)N1CCOCC1	3	3	-2	0	nt	2	nt	nt
Cc1ccc(S(=O)(=O)N2CCN(C(=O)c3ccc4c(c3)OCO4)CC2)cc1	1	-5	-4	2	8	13	nt	nt
SMILES	SIAE inh	TDP2 inh	TCR-CD3 inh	PAD4 inh	GSTO1 inh	Apaf1 inhib	BSA TAMRA ctr	TCR-CD3 inh conf	others
CCN(CC)CCN1C(=O)C(=O)/C(=C(/O)c2ccc(C)cc2)C1c1cccnc1 (stereo not given)	0	32*	5	0	-3	-19	nt	nt	TDP2 confirm=6
Cn1c2c(c(=O)n(C)c1=O)C(c1ccc(F)cc1)C(C#N)=C(N)O2 (stereo not given)	3	6	-6	-4	6	3	nt	nt
CCOc1ccc2[nH]c3c(NCCO)ncnc3c2c1	11	27*	-2	nt	nt	4	nt	nt	TDP2 confirm=3
O=C(O)c1ccc(NC2=C/C(=N/S(=O)(=O)c3cccs3)c3ccccc3C2=O)cc1	3	60*	6	nt	nt	nt	nt	nt	TDP2 confirm=73*
Cc1ccccc1CN1CCN(C(=O)c2ccc(F)cc2)CC1	2	29*	7	nt	nt	-4	nt	nt	TDP2 confirm=11
Nc1ccc(C#Cc2ccc3c(=O)c4ccccc4oc3c2)cc1	3	27*	-3	-10	-11	3	nt	nt	TDP2 confirm=-3
COCCNC(C(=O)Nc1cc(Cl)cc(Cl)c1)c1ccccc1 (stereo not given)	1	-17	2	3	-2	21	nt	nt
CCCCc1nnc(NC(=O)CCc2ccccc2)s1	5	-3	-4	nt	nt	10	nt	nt
C#CCn1c(=NC(=O)c2ccc(S(=O)(=O)N3CCCc4ccccc43)cc2)sc2cc(S(N)(=O)=O)ccc21	-130	2	21*	-7	-18	-3	19	23*
Nc1ccc2nc(-c3ccccc3)[nH]c2c1	8	-2	1	-6	-2	30	nt	nt
CC(NS(=O)(=O)c1ccc2ccccc2c1)c1ccccn1 (stereo not given)	9	4	-6	1	nt	-10	nt	nt
